Residue numbers refer to the chain shown, from its start. “Also recorded” adds a separate entry of the source. Read-outs that look alike come from different tables or passages of the source.

Test [1] has as its target T1, XSmo ectodomain (Xenopus laevis, UniProt Q98SW5).
T1 sequence (Q98SW5 35-189): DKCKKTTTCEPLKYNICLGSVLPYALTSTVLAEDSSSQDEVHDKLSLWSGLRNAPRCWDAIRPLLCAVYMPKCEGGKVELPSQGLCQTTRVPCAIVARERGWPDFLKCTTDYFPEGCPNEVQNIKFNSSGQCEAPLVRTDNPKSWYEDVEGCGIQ
It is filed as binding.

The target in test [2] is T1, XSmo ectodomain. Description: Circular dichroism. It is filed as binding. Particulars: small molecule 25 μM; CD signal at 225 nm; protein alone Tm=62.1°C. (In general: Circular dichroism is widely used to follow secondary structure.)
In another test the target is mSmoE164L (Mus musculus, UniProt P56726, E164L). Description: Hh pathway activity by qPCR for Gli1 in Smo-null cells rescued with mSmoE164L. It is filed as cell-based.
Test [3] deals with T2, XSmoG84S ectodomain (Xenopus laevis, UniProt Q98SW5, G84S).
T2 sequence (Q98SW5 35-189 G84S): T1 sequence (Q98SW5 35-189) with G50S
Particulars: read-out: IC50, competition of BODIPY-cyclopamine binding. The method, boiled down:
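Purified E. coli-expressed Xenopus Smo G84S ectodomain incubated with BODIPY-cyclopamine (5 nM) and varying concentrations of unlabeled competitor for 1 h at room temperature. Fluorescence polarization read on a plate reader and converted to anisotropy. Measured in triplicate; IC50 obtained by fitting competition curves.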

The test system of test [4] is Hh signaling in NIH-3T3 cells. Description: Synergy with Shh in activating Hh signaling in NIH-3T3 cells. It is filed as cell-based, mouse.
The target of another test is mSmoD99A (Mus musculus, UniProt P56726, D99A). Description: Hh pathway activity by qPCR for Gli1 in Smo-null cells rescued with mSmoD99A. It is filed as cell-based. Background: In qPCR the cycle at which signal appears reflects the starting amount.
The target of a further test is mSmoG115S/E164L (Mus musculus, UniProt P56726, E164L/G115S). It is filed as cell-based.
In another test the target is mSmoG115S (Mus musculus, UniProt P56726, G115S). The test is described as follows: Hh pathway activity by qPCR for Gli1 in Smo-null cells rescued with mSmoG115S. It is filed as cell-based.
In a further test the target is mSmoG115F (Mus musculus, UniProt P56726, G115F). Description: Hh pathway activity by qPCR for Gli1 in Smo-null cells rescued with mSmoG115F. It is filed as cell-based.
The next test concerns the target mSmoD477G/E522K (Mus musculus, UniProt P56726, D477G/E522K). Description: BODIPY-cyclopamine binding to mCherry-tagged mSmoD477G/E522K in 293T cells. Particulars: 50 nM. The method, boiled down: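 mCherry-tagged mutant mSmo transiently expressed in 293T cells. Cells washed into serum-free OptiMEM, then incubated 1 h with BODIPY-cyclopamine, with or without SANT1 competitor (10 μM). Fixed in 3.6% formaldehyde/PBS for 30 min at room temperature and washed with TBST. BODIPY and mCherry signals imaged by epifluorescence microscopy.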

In test [5] the target is T1, XSmo ectodomain. The test is described as follows: Fluorescence polarization binding of BODIPY probes to purified XSmo ectodomain. Particulars: XSmo ectodomain (amino acids 35–189), probe 5 nM. The method, boiled down:
(§1)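 Xenopus Smo CRD (aa 35–154) or ectodomain (aa 35–189; wild type or G84S) expressed in E. coli as thioredoxin-His6 fusions. Purified by Ni-NTA, glutathione redox refolding and size exclusion. Increasing protein amounts mixed with BODIPY FL probes (5 nM) in 20 mM HEPES pH 7.5, 100 mM NaCl, 1 h at room temperature. FP converted to anisotropy; triplicate; Kd from curve fitting.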
A general note: Fluorescence polarisation rises when a labelled molecule tumbles more slowly, as on binding a larger partner.

Test [6] deals with T2, XSmoG84S ectodomain. It is filed as binding. An outline of the steps: as §1
The next test deals with T3, XSmoCRD (Xenopus laevis, UniProt Q98SW5).
T3 sequence (Q98SW5 35-154): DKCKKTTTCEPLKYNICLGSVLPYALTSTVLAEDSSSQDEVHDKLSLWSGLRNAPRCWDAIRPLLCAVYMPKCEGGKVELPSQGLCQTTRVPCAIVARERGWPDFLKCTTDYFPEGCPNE
The test is described as follows: Fluorescence polarization binding of BODIPY probes to purified XSmoCRD. Particulars: XSmoCRD (amino acids 35–154), probe 5 nM. An outline of the steps:
as §1

Test [7] concerns mSmoΔCRD. It is filed as cell-based, mouse. Particulars: irrespective of sterol depletion.
The target of another test is mSmo (Mus musculus, UniProt P56726). The test is described as follows: Ciliary localization of mSmo in rescued Smo-null cells. Particulars: with or without sterol depletion. It is filed as cell-based. The method, boiled down:
(§2)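 Smo-null cells rescued with the mSmo construct, grown on glass coverslips. Confluent cultures starved overnight in DMEM, then sterol-depleted with 1.5% MCD in DMEM for 30 min. Later incubations with agents in DMEM plus 40 μM pravastatin. Immunofluorescence used anti-acetylated tubulin as cilia marker; ciliary Smo intensity quantified by automated image analysis, at least 300 cilia per condition.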

Test [8] concerns mSmoΔCRD. The test is described as follows: Ciliary localization of mSmoΔCRD in rescued Smo-null cells. It is filed as cell-based, mouse. To be noted: with or without sterol depletion. The method, boiled down: as §2
The target of the next test is wild-type mSmo (Mus musculus, UniProt P56726). It is filed as cell-based. To be noted: for Effect on Hh pathway activity (Gli1 mRNA): mSmo, irrespective of sterol depletion; for Activation of Hh signaling (in words): wild-type mSmo, sterols delivered as MCD complexes.
The test system of test [9] is endogenous Smo in NIH-3T3 cells. Description: Ciliary recruitment of endogenous Smo in sterol-depleted NIH-3T3 cells. It is filed as cell-based. Particulars: for Recruitment of endogenous Smo to cilia: agent alone; for Rescue of Smo recruitment to cilia in response to Shh: sterols added back as MCD complexes (100 μM). The method, boiled down: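 Confluent NIH-3T3 cells starved overnight in DMEM, then sterol-depleted with 1.5% MCD for 30 min. Kept in DMEM with 40 μM pravastatin throughout. Sterols added back 1 h as MCD complexes, then overnight with agents or Shh (conditioned medium from 293T cells expressing human Shh aa 1–197). Stained with anti-acetylated tubulin (1:5000) and anti-mSmo (1 μg/mL final); ciliary Smo intensity quantified automatically.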

`CC(C)CCC[C@](C)(O)[C@H]1CC[C@H]2[C@@H]3CC=C4C[C@@H](O)CC[C@]4(C)[C@H]3CC[C@@]21C` [20(S)-OHC, 20(S)-hydroxycholesterol]: 1800 nM corresponded to half-maximal inhibition on XSmo ectodomain [1] (IC50). Moreover, at XSmo ectodomain [2], the “Melting temperature (Tm) of XSmo ectodomain” value (“Melting temperature (Tm)” for short) stood at 66.5 °C.

For `CCCCCC(C)(O)[C@H]1CC[C@H]2[C@@H]3CC=C4C[C@@H](O)CC[C@]4(C)[C@H]3CC[C@]12C` (stereo partly drawn) [20(S)-OHC-Pent], the “Activation of Hh signaling (in words)” value on mSmoE164L is “significantly decreases activation”; on mSmoD99A, “do not respond”; on mSmoG115S/E164L, “do not respond”; at mSmoG115S, “reduced”; on mSmoG115F, “does not activate”. In addition, the IC50 at XSmoG84S ectodomain [3] was determined as 44000 nM. Moreover, the “Synergy with Shh” value in test [4] was “does not synergize”.

Regarding `CC1=C2CC3C(CC=C4C[C@@H](O)CCC43C)C2CCC12O[C@@H]1CC(C)CN(CCNC(=O)CCCCCNC(=O)CCC3=[N+]4C(=Cc5c(C)cc(C)n5[B-]4(F)F)C=C3)C1C2C` (stereo partly shown) [BODIPY-cyclopamine], the “Binding to mSmoD477G/E522K in cells (fluorescence microscopy)” value at mSmoD477G/E522K is given as “does not bind”. The Kd on XSmo ectodomain [5] was determined as 434 nM; on XSmoG84S ectodomain [6], 621 nM; at XSmoCRD, 389 nM.

Take `CC(C)CCC[C@@](C)(O)[C@H]1CC[C@H]2[C@@H]3CC=C4C[C@@H](O)CC[C@]4(C)[C@H]3CC[C@@]21C` [20(R)-OHC]: the “Activation of Hh signaling (in words)” value on mSmoG115S is “strongly activated”.

On to `CCCCC[C@@](C)(O)[C@H]1CC[C@H]2[C@@H]3CC=C4C[C@@H](O)CC[C@]4(C)[C@H]3CC[C@@]21C` [20(R)-OHC-Pent], for which, at XSmoG84S ectodomain [3], the concentration for half-maximal inhibition (IC50) came out at 5500 nM.

Consider “BODIPY-20(S)-hydroxycholesterol [BODIPY-20(S)-OHC]”, for which the Kd at XSmo ectodomain [5] turned out to be 138 nM; at XSmoCRD it was 225 nM.

With `Cc1nn(-c2ccccc2)c(C)c1/C=N/N1CCN(Cc2ccccc2)CC1` [SANT1], the “Effect on Hh pathway activity (Gli1 mRNA)” value in the test on mSmoΔCRD [7] and at wild-type mSmo was “inhibited” throughout. In addition, the “Ciliary localization of mSmo” value at mSmo was “reduced”. Moreover, the “Ciliary localization of mSmoΔCRD” value in the test with mSmoΔCRD [8] is on record as “reduced”.

As for `CNC1CCC(N(Cc2cccc(-c3ccncc3)c2)C(=O)c2sc3ccccc3c2Cl)CC1` (stereo not shown) [SAG], the “Effect on Hh pathway activity (Gli1 mRNA)” value in the test with mSmoΔCRD [7] and at wild-type mSmo was “activated” throughout. Further, the “Ciliary localization of mSmo” value at mSmo is on record as “accumulate in cilia”. Further, the “Activation of Hh signaling (in words)” value on mSmoD99A is recorded as “robust activation”. Also, the “Recruitment of endogenous Smo to cilia” value in [9] is “strongly recruit”. Besides, the “Ciliary localization of mSmoΔCRD” value with mSmoΔCRD [8] is “accumulate in cilia”.

Regarding “BODIPY-22-azacholesterol [BODIPY-22-NHC]”, the Kd on XSmo ectodomain [5] was determined as 1400 nM; on XSmoCRD it was 1360 nM.

Take `CC(C)CCC[C@@H](C)[C@H]1CC[C@H]2[C@@H]3CC[C@H]4C[C@@H](O)CC[C@]4(C)[C@H]3CC[C@]12C` [cholestanol]: on XSmo ectodomain [1] (competition of BODIPY-cyclopamine), the “Binding to XSmo ectodomain (in words)” value is “inactive; also recorded: does not bind”. The “Melting temperature (Tm)” value on XSmo ectodomain [2] stood at 62.9 °C. Moreover, the “Activation of Hh signaling (in words)” value at wild-type mSmo is “inactive”.

`C[C@H](CCCC(C)(C)F)[C@H]1CC[C@H]2[C@@H]3CC=C4C[C@@H](O)CC[C@]4(C)[C@H]3CC[C@]12C` [25F-cholesterol, 25-fluorocholesterol]: the “Rescue of Smo recruitment to cilia in response to Shh” value (shortened to “Rescue of Smo recruitment to cilia”) in test [9] is “rescued”.

Take `CC(C)CCC[C@@H](C)[C@H]1CC[C@H]2[C@@H]3CC=C4C[C@@H](O)CC[C@]4(C)[C@H]3CC[C@]12C` [cholesterol]: the “Synergy with Shh” value in [4] is “synergizes”; on wild-type mSmo (Smo-null cells rescued with wild type mSmo, sterols 5 μM as MCD complexes), “synergizes”. Besides, the “Activation of Hh signaling (in words)” value is given as “defective” at mSmoD99A; “activate” at mSmoG115S/E164L; “activate” on mSmoG115S; “responds” at mSmoG115F; “activate” on wild-type mSmo; “activates Hh signaling” at wild-type mSmo (listed as Cholesterol). In addition, 2400 nM corresponded to half-maximal inhibition against XSmo ectodomain [1] (IC50). In addition, in [9], the “Rescue of Smo recruitment to cilia” value is listed as “rescued”. Besides, the “Melting temperature (Tm)” value on XSmo ectodomain [2] was determined as 65.3 °C. Also, on wild-type mSmo (add-back 100 μM MCD complex), the “Rescue of mSmo activation by Shh after sterol depletion” value is “rescues”.

Regarding `CC1=C2C[C@H]3[C@@H](CC=C4C[C@@H](O)CC[C@@]43C)[C@@H]2CC[C@]12O[C@@H]1C[C@H](C)CN[C@H]1[C@H]2C` [cyclopamine], on XSmo ectodomain [1], half-maximal inhibition (IC50) required 4500 nM. Further, on XSmo ectodomain [2], the “Melting temperature (Tm)” value turned out to be 66.6 °C.

Regarding `CC(C)CCC[C@@H](C)[C@H]1CC[C@H]2[C@@H]3C(O)C=C4C[C@@H](O)CC[C@]4(C)[C@H]3CC[C@]12C` (stereo partly shown) [7-hydroxycholesterol], the “Recruitment of endogenous Smo to cilia” value in [9] is “inactive”.

For the molecule `C[C@H](CCCC(F)(C(F)(F)F)C(F)(F)F)[C@H]1CC[C@H]2[C@@H]3CC=C4C[C@@H](O)CC[C@]4(C)[C@H]3CC[C@]12C` [F7-cholesterol], the “Rescue of Smo recruitment to cilia” value in test [9] is recorded as “rescued”.

One may read the IC50 as the concentration that gives 50% inhibition. For orientation: Kd means the equilibrium constant for the complex coming apart. Higher therefore signals lower affinity.
